From PubChem BioAssay AID463073 (The Scripps Research Institute Molecular Screening Center, 2010)
About 10 (0.5%) of roughly 2,000 compounds were called active. The entries come from a sample that favours actives as a whole. Unmarked numbers belong to inactive results.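 Rule for the calls: active = inhibition above 30%; inactive = the rest.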

Target: Protein-arginine deiminase type-4 (Homo sapiens) (UniProt Q9UM07)
Test: human PAD4 inhibitors, primary screen, biochemical, fluorescence polarization (AID 463073);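 note: 0% = PAD4 with DMSO and 100% = wells lacking PAD4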
Details: recombinant PAD4, RFA probe fluorescence polarization; at 5 µM; hits give high values
Summary of the method: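 Material: recombinant human PAD4 enzyme / Input: PAD4 at 2 µM in dispensed buffer, before additions / Medium: HEPES buffer pH 7.6 with 10 mM CaCl2 and TCEP / Incubation: 30-min PAD4–compound preincubation (25 °C), then 5-h probe labeling (37 °C) / Detection: fluorescence polarization, 598 nm emission after 525 nm excitation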

Chain of Protein-arginine deiminase type-4 (Homo sapiens) (Q9UM07 whole entry, looked up): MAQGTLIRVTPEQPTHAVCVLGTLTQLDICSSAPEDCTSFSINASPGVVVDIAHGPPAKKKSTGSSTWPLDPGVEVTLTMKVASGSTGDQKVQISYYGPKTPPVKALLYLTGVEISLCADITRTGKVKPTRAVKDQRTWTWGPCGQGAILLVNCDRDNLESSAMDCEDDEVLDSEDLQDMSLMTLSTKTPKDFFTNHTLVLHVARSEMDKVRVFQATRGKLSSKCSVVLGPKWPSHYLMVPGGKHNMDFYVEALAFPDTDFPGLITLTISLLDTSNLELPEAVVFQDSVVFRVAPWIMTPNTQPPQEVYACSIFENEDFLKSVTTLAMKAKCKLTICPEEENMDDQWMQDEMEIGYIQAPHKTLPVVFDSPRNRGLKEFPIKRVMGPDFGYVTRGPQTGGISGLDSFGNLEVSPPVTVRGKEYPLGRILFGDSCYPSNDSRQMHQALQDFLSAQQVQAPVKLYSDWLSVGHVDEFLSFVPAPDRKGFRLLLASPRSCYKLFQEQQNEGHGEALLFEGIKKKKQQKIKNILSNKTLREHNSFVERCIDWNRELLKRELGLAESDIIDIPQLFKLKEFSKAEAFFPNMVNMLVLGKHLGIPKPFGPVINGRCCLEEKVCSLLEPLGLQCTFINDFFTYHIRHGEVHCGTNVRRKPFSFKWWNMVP

Row | Compound | inhibition
1 | CN1C2CCC1CC(OC(=O)CCN1CCCC1)C2 (stereo not given) | 0.67%
2 | C[C@H]1CC[C@@]2(C)[C@@H](CC[C@@H]3[C@@H]2CC[C@]2(C)[C@@H](O)CC[C@@H]32)C1 | 5.74%
3 | O=C1C=Cc2ccccc2C1=O | 6.7%
4 | COc1ccc(Cc2nccc3cc(OC)c(OC)cc23)cc1OC | 74.4% (active)
5 | CC1CCC[C@H](O)CCCCCc2cc(O)cc(O)c2C(=O)O1 (stereo not given in full) | 2.98%
6 | C[C@H]1CCCC(=O)CCC/C=C/c2cc(O)cc(O)c2C(=O)O1 | 0.58%
7 | C[C@]12CCC(=O)C=C1CC[C@@H]1[C@@H]2C(=O)C[C@]2(C)C(=O)CC[C@@H]12 | 3.91%
8 | CC(C)[C@@]1(NC(=O)[C@@H]2C[C@@H]3c4cccc5[nH]cc(c45)C[C@H]3N(C)C2)O[C@@]2(O)[C@@H]3CCCN3C(=O)[C@H](Cc3ccccc3)N2C1=O | 4.69%
9 | O=C1C(=O)c2ccccc2-c2ccccc21 | 94.3% (active)
10 | O=Cc1cn(Cc2ccc(F)cc2)c2ccccc12 | 0.18%
